Bioassay records from PubChem BioAssay.
ARFGAP1 inh = inhibitors of rat ARFGAP1 GAP activity, primary screen, biochemical, fluorescence polarization, GDP tracer | AID 651572, 2012 | inhibition, % at 16.5 µM | ADP-ribosylation factor GTPase-activating protein 1 (Rattus norvegicus), Q62848 | Arfgap1-stimulated ARF1 GTP hydrolysis, GDP FP detection | hit rate 0.26% among 360,000;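 active means inhibition above a per-plate limit, mean inhibition of low control wells plus 3 SD, cut at about 25% in these data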;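 further: 0% = DMSO wells with enzyme and 100% = wells lacking Arfgap1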
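Material: truncated rat Arfgap1 GAP domain; Incubation: compound-enzyme preincubation 20 min, reaction 120 min, detection 60 min, 25 °C; Read-out: percent inhibition of Arfgap1-stimulated GTP hydrolysis; Technique: FP, GDP Alexa 633 tracer displaced from anti-GDP antibody, 620/688 nm; Controls: No-Arfgap1 wells (100%) versus DMSO full-reaction wells (0%); Replication: single well per compound.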
rCAG RNA binder = binders of r(CAG) RNA repeats, primary screen, biochemical, fluorescence. inhibition, % at 3 µM. r(CAG) RNA repeat, TO-PRO-1 dye displacement fluorescence. hit rate 1.3% among 370,000;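 active means inhibition above the plate cutoff, the mean of all test compounds on that plate plus 3 SD, cut at about 35% in these data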;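 further: 0% = DMSO alone and 100% = 100 µM mitoxantrone as full dye displacement; higher means more dye released from RNA so lower well fluorescence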
NadD block = inhibitors of S. aureus NadD, primary screen, biochemical, colorimetric, uHTS | purified NadD enzyme, colorimetric absorbance read-out | inhibition, % at 20 µM | hit rate 0.78% among 360,000; in the data active means inhibition above about 26%
ASAP1 inh = inhibitors of human ASAP1 ArfGAP activity, primary screen, biochemical, fluorescence polarization | ASAP1-stimulated ARF1 GTP hydrolysis, GDP FP detection | Arf-GAP with SH3 domain, ANK repeat and PH domain-containing protein 1 (Homo sapiens), … | AID 624377, 2012 | hit rate 0.19% among 360,000 | inhibition, % at 16.5 µM; in the data active means inhibition above about 25%;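 further: 0% = vehicle with enzyme and substrate and 100% = no enzyme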
ARFGAP1 inh conf = ARFGAP1 inhibitor hit confirmation, biochemical, fluorescence polarization, triplicate. inhibition, % at 16.5 µM. AID 651608, 2012. shares compounds with ARFGAP1 inh. ARFGAP1-stimulated ARF1 GTP hydrolysis, GDP tracer FP. hit rate 30% among 890;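 active means average inhibition over triplicates above the hit cutoff set in the earlier primary screen, cut at about 25% in these data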;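 further: 0% = Arfgap1 plus ARF1-GTP with DMSO and 100% = wells lacking Arfgap1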
Target sequence (Q62848 whole entry, looked up): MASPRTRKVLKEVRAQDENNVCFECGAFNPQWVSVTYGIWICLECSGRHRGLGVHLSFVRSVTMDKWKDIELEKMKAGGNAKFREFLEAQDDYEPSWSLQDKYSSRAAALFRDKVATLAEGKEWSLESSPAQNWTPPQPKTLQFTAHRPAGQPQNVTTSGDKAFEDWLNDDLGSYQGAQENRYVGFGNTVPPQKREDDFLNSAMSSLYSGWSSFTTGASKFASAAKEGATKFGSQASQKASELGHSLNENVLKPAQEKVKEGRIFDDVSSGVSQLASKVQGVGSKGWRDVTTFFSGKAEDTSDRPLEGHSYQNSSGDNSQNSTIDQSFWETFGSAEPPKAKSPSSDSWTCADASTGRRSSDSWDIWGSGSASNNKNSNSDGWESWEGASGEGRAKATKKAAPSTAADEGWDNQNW
An asterisk follows results filed as active; · = no result given. Hits are enriched below; roughly 2.2% of the tested compounds scored in any of these assays.

SMILES | ARFGAP1 inh | rCAG RNA binder | NadD block | ASAP1 inh | ARFGAP1 inh conf
COc1ccc(-c2nc3cc(NC(=O)Cc4ccc(OC)c(OC)c4)ccc3o2)cc1 | 25.1* | 8.6 | -8.8 | 9.9 | 14.8
COc1ccccc1C(=O)NCCC(=O)Nc1ccc(S(=O)(=O)N2CCCC(C)C2)cc1 (centres undefined) | 28.3* | 1.6 | -7.7 | -0.7 | 3.5
COc1ccc(NC(=O)COC(=O)c2c3c(nc4ccccc24)CCCC3)cc1Cl | 26.9* | 12.0 | 13.9 | 0.0 | 13.6
O=C(O)Cc1ccc(NC(=O)c2ccc3c(c2)C(=O)N(Cc2ccco2)C3=O)cc1 | 7.5 | 19.4 | -13.1 | 6.4 | ·
CN(CC(=O)NCC1CCCO1)S(=O)(=O)c1ccc2ccccc2c1 (centres undefined) | 32.2* | 0.4 | -3.6 | 2.9 | 1.1
Cn1c(=O)c2cc(NC(=O)NCc3ccccc3)ccc2n1C/C=C/c1ccccc1 | -3.1 | 4.8 | 0.5 | 15.7 | ·
COC(=O)[C@]12CCCCC=C1N(Cc1ccc(OC)cc1)C(=O)[C@@H]2CC(=O)NCc1cccc(C(F)(F)F)c1 | · | -0.8 | · | · | ·
Clc1cccc(CN2CCN(Cc3ccco3)CC2)c1 | 24.7* | -5.0 | 1.3 | 1.6 | -5.0
Cc1ccc2c(COC(=O)CNC(=O)c3ccco3)cc(=O)oc2c1C | -10.2 | 8.8 | 0.2 | -2.1 | ·
CCN(CC)CCCn1c2c(c(SCC(=O)N3CCc4ccccc43)nc1=O)CCC2 | 1.7 | 0.0 | -2.4 | -3.2 | ·
CO/N=C/c1cccn1-c1nccc(OC)c1C#N | 30.6* | 2.8 | -0.3 | -1.3 | 4.3
COc1ccc(O)c(-c2cc(-c3ccccc3Cl)[nH]n2)c1 | 30.3* | 12.3 | -7.6 | 16.7 | 16.8
CN(C(=O)C(C)(C)C)[C@H]1C[C@H]2c3[nH]c4ccccc4c3CCN2C(=O)[C@H]1CO | 96.3* | 3.1 | 6.7 | -10.0 | -2.6
COc1ccccc1C(=O)Nc1ccc(S(=O)(=O)Nc2cc(C)on2)cc1 | 4.9 | 4.7 | -4.7 | -14.8 | ·
Clc1cccc(CNc2nc(-c3cccnc3)nc3ccccc23)c1 | 31.9* | 3.5 | 2.9 | 0.9 | 26.9*
CC(C)c1ccc(NC(=O)C2CCCCC2C(=O)O)cc1 (centres undefined) | -11.6 | -1.7 | 1.5 | -0.1 | ·
CC(NC1=CC(=O)c2cccnc2C1=O)C(O)c1ccccc1 (centres undefined) | 27.3* | 4.6 | 0.3 | 17.5 | -8.8
CC(C)CN(C(=O)CSc1nnc(-c2cccs2)n1C1CC1)C1CCS(=O)(=O)C1 (centres undefined) | 27.0* | 1.5 | -2.9 | 8.2 | -5.3
Nc1cccc(-c2nc3cc(S(=O)(=O)c4ccc5oc(-c6cccc(N)c6)nc5c4)ccc3o2)c1 | 26.1* | 3.0 | 16.1 | 3.8 | 21.0
Nc1ncnc2c1ncn2[C@@H]1O[C@H](C(=O)N[C@@H](CCc2ccccc2)C(=O)O)[C@@H](O)[C@H]1O | -7.1 | 3.3 | · | -14.6 | ·
CCCCn1c(N)c(N(CCOC)C(=O)c2c(C)noc2C)c(=O)[nH]c1=O | 25.1* | -3.9 | -1.9 | 7.2 | -0.9
CC(=O)Nc1ccc(S(=O)(=O)NCC(=O)NCCc2ccc(S(N)(=O)=O)cc2)cc1 | -0.5 | -1.2 | -1.1 | 3.0 | ·
CC(C)=CCC1=C(OCC(=O)O)C(=O)c2ccccc2C1=O | 25.2* | 12.8 | -1.4 | 18.2 | -4.7
COc1ccc(CN(CCN2CCOCC2)C(=O)c2cc(F)ccc2F)cc1OC | · | -0.3 | · | · | ·
